From ChEMBL document CHEMBL1122186, “Synthesis and spasmolytic activities of 2-(1,2-benzisoxazol-3-yl)-3-[[omega-(dialkylamino)alkoxy]phenyl]acrylonitriles” (1982) come the findings set out here.

What all share (type): functional
The species named for test [1] is Mus musculus.
Test [2] is filed under the species Cavia porcellus. Description: (§1) Inhibitory effect on the response of isolated ileum to acetylcholine (anti-ACh activity) in guinea pig was determined. A digest of the protocol:
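Ileum contraction to acetylcholine (1.1 × 10^-4 mM), with compound added 2 min before the agonist. Three concentrations per compound, percent inhibition averaged over four experiments. ID50 is derived graphically.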

Test [3] is filed under the species Cavia porcellus. Described as §1. The essentials:
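Isolated ileum contracted with acetylcholine (1.1 × 10^-4 mM). Test compound added 2 min before the agonist. Each compound was tested at three concentrations, with percent inhibition of the contraction as the mean of four experiments. ID50, the concentration giving 50% inhibition, was read off by the usual graphic method.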
The source holds these as a separate data set.

Test [4] deals with Mus musculus. Description: Percent inhibition of the charcoal meal transfer in mice(100 mg/kg) was determined. A digest of the protocol: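 Male ddN mice (20–25 g) are fasted 18 h and dosed orally. Charcoal meal (5% charcoal in 10% tragacanth) is given orally 20 min later, and mice are killed after 30 min. Charcoal travel is expressed as % of small-intestine length (pylorus to caecum). The group mean (n=7) is compared with the vehicle group (n=7) as percent change.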

In the case of `CCN(CC)CCOc1ccccc1/C=C(\C#N)c1noc2ccccc12.Cl`, in the test listed under Mus musculus [1], the Inhibition was determined as 20%.
On the same count and under the same terms, the result for `CN(C)CCCOc1ccccc1/C=C(\C#N)c1noc2ccccc12.Cl` reads 9%.
Compound `Cl.N#C/C(=C\c1ccccc1OCCN1CCCCC1)c1noc2ccc(Cl)cc12.O` registered an Inhibition in the test listed under Mus musculus [1] of 37%.
In the test listed under Mus musculus [1], `Cl.N#C/C(=C\c1cccc(OCCN2CCOCC2)c1)c1noc2ccccc12` displayed an Inhibition of 32%.
Take `Cl.N#C/C(=C\c1ccccc1OCCN1CCCCC1)c1noc2ccc(O)cc12`: the Inhibition in the test listed under Mus musculus [1] was 39%.
`CN(C)CCOc1ccccc1/C=C(\C#N)c1noc2ccc(Cl)cc12.Cl`: the Inhibition in the test filed under Mus musculus [1] worked out at 11%.
In the case of `CN1[C@@H]2CC[C@H]1C[C@@H](OC(=O)C(CO)c1ccccc1)C2.O=S(=O)(O)O` (stereo not given in full) [ATROPINE SULFATE], the ID50 in the test listed under Cavia porcellus [2] amounted to 0.0072 µM. In addition, the Inhibition in the test listed under Mus musculus [1] is given as 27%.
For the compound `COc1ccc(Cc2nccc3cc(OC)c(OC)cc23)cc1OC.Cl` [PAPAVERINE HYDROCHLORIDE], the Inhibition in the test filed under Mus musculus [1] is 1%.
`C[N+]1(CCOc2ccccc2/C=C(\C#N)c2noc3ccccc23)CCOCC1.[I-]` came in with an Inhibition in the test listed under Mus musculus [1] of 12%.
On to `CN1CC[C@]23c4c5ccc(O)c4O[C@H]2[C@@H](O)C=C[C@H]3[C@H]1C5.Cl` [MORPHINE HYDROCHLORIDE], for which the ID50 in the test listed under Cavia porcellus [3] turned out to be 5.3 µM. The compound also displayed an Inhibition in the test listed under Mus musculus [1] of 64%.
For the compound `Cl.N#C/C(=C\c1ccccc1OCCN1CCOCC1)c1noc2ccccc12.O`, in the test listed under Cavia porcellus [2], the ID50 amounted to 22 µM. For the same compound, the Inhibition in the test filed under Mus musculus [1] is on record as 55%.
For `COc1ccc2onc(/C(C#N)=C/c3ccccc3OCCN3CCOCC3)c2c1.Cl`, in that order: 32 µM and 48%.
With `Cl.N#C/C(=C\c1ccccc1OCCCCN1CCOCC1)c1noc2ccccc12`, in the test listed under Mus musculus [1], the Inhibition is 22%.
Compound `Cl.N#C/C(=C\c1ccccc1OCCN1CCOCC1)c1noc2ccc(O)cc12` returned an Inhibition in the test listed under Mus musculus [1] of 4%.
Turning to `COc1ccc2onc(/C(C#N)=C/c3ccccc3OCCN3CCCCC3)c2c1.Cl.O`, in the test filed under Cavia porcellus [2], the ID50 was 25 µM. The compound further yielded an Inhibition in the test with Mus musculus [4] of 51%.
Turning to `Br.N#C/C(=C\c1ccccc1OCCN1CCCCCC1)c1noc2ccccc12`, the Inhibition in the test filed under Mus musculus [1] amounted to 27%.
`COc1ccc2onc(/C(C#N)=C/c3ccccc3OCCN3CCCC3)c2c1.Cl.O` came in with an Inhibition in the test listed under Mus musculus [1] of 33%.
Consider `Cl.N#C/C(=C\c1ccccc1OCCCN1CCOCC1)c1noc2ccccc12`, for which the Inhibition in the test listed under Mus musculus [1] turned out to be 46%.
In the test listed under Mus musculus [1], `Cl.N#C/C(=C\c1ccccc1OCCN1CCOCC1)c1noc2ccc(Cl)cc12.O` registered an Inhibition of 11%.
As for `Cl.N#C/C(=C\c1ccccc1OCCN1CCCC1)c1noc2ccc(Cl)cc12`, the Inhibition in the test filed under Mus musculus [1] was found to be 19%.
As for `CCN(CC)CCOc1ccccc1/C=C(\C#N)c1noc2ccc(O)cc12.Cl`, the Inhibition in the test listed under Mus musculus [1] amounted to 14%.
On to `CCCC[N+]1(C)[C@@H]2C[C@@H](OC(=O)[C@H](CO)c3ccccc3)C[C@H]1[C@@H]1O[C@@H]12.[Br-]` (stereo not given in full) [BUTYLSCOPOLAMINE BROMIDE], for which, in the test listed under Cavia porcellus [2], the ID50 was 0.075 µM. For the same compound, the Inhibition in the test listed under Mus musculus [1] is reported as 19%.
As for `Cl.N#C/C(=C\c1ccccc1OCCN1CCCC1)c1noc2ccccc12`, the Inhibition in the test filed under Mus musculus [1] came out at 22%.
The same measure, in the same setting: the result for `Cl.N#C/C(=C\c1ccccc1OCCCN1CCCCCC1)c1noc2ccccc12` reads 21%.
In the test listed under Cavia porcellus [2], `Cl.N#C/C(=C\c1ccccc1OCCN1CCCCC1)c1noc2ccccc12.O` registered an ID50 of 8.7 µM. Moreover, in the test filed under Mus musculus [1], the Inhibition worked out at 45%.
Consider `CN(C)CCOc1ccccc1/C=C(\C#N)c1noc2ccccc12.Cl.O`, for which, in the test listed under Cavia porcellus [2], the ID50 was determined as 16 µM. In the test listed under Mus musculus [1], this compound had an Inhibition of 37%.
As to `Cl.N#C/C(=C\c1ccc(OCCCN2CCCCC2)cc1)c1noc2ccccc12.O`, the Inhibition in the test listed under Mus musculus [1] is on record as 19%.
